Laboratory results reported in ChEMBL document CHEMBL1125621, “Muscarinic receptor binding and activation of second messengers by substituted N-methyl-N-[4-(1-azacycloalkyl)-2-butynyl]acetamides” (1991).
Calls of active or inactive are those of the source.

Experiments:
[1] = target: Muscarinic acetylcholine receptor M3 (Mus musculus) (UniProt Q9ERZ3); test: Increase in phosphoinositide (PI) metabolism in A9L-cholinergic receptor, muscarinic 3 expressing cells was measured at 100 uMolar; type: functional; details: 100 uM
Muscarinic acetylcholine receptor M3 (Mus musculus), sequence (Q9ERZ3 whole entry): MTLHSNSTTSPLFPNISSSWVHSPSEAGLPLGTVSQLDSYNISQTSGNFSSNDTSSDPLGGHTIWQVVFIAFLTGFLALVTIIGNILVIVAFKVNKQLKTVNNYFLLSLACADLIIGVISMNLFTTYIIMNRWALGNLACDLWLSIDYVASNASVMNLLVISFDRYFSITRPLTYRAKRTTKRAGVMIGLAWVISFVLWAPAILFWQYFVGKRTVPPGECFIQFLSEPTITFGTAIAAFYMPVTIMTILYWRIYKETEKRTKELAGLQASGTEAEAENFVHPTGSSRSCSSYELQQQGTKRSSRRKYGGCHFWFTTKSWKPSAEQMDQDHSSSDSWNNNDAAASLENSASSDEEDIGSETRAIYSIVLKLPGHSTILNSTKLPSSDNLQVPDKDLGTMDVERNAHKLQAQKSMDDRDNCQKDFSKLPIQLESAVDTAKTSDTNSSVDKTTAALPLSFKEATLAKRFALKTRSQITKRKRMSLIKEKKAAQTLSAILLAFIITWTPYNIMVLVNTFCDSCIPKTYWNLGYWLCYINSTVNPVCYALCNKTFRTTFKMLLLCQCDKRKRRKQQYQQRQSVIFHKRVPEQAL
In short: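 A9L fibroblasts transfected with m3 receptor, grown in DMEM with 10% newborn calf serum. Labeled overnight with [3H]myo-inositol, preincubated 5 min at 37 °C in 10 mM LiCl DMEM-Hepes. Compound at 100 μM final, 30 min at 37 °C. Labeled inositol phosphates extracted by ion exchange. Result expressed as percent of the oxotremorine-M response, duplicate determinations.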

[2] = target: T1, Muscarinic acetylcholine receptor (Rattus norvegicus) (UniProt P08482+P08483+P08485+P08911+P10980); test: Displacement of [3H]N-methylscopolamine ([3H]NMS) binding at muscarinic acetylcholine receptor in rat cerebral cortical membranes; type: cell membranes; set-up: concentration or dose not given beside the values; details: Membrane
In short: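 Rat (Sprague-Dawley, either sex, 200 g) forebrain membranes, homogenized and washed in 50 mM sodium phosphate pH 7.4. 200-300 μg membrane incubated with 0.5 nM [3H]NMS plus compound (single concentration, 100 μM) in phosphate-buffered saline, 60 min at 37 °C. Filtered on glass fiber, scintillation counted. Nonspecific binding defined with 1 μM atropine. Triplicate. Reported as percent displacement.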

[3] = target: T1, Muscarinic acetylcholine receptor (Rattus norvegicus); test: Evaluated for displacement of [3H]oxotremorine-M binding ([3H]OXO-M) at muscarinic acetylcholine receptor in rat forebrain membranes; type: cell membranes; set-up: concentration or dose not given beside the values; details: Membrane
In short: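 Sprague-Dawley rat forebrain membranes. Incubated with 2.7 nM [3H]Oxo-M in 50 mM NaPO4, 2 mM MgCl2, pH 7.4, 20 min at 37 °C. Filtered on glass fiber presoaked in 0.05% polyethylenimine. Nonspecific binding defined with 1 μM atropine. Single concentration 1 μM, triplicate, averaged over two to five trials. Read-out is percent displacement of specific binding.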

A9 [4] = test: Increase in phosphoinositide (PI) metabolism in A9L-m1 cells at 100 uM.; type: functional, Mus musculus
[5] = The percent inhibition of cyclic AMP(cAMP) formation in NG108-15 cells at 100 uM.; details: Mus musculus
[6] = The percent inhibition of cyclic AMP(cAMP) formation in NG108-15 cells expressed in m40AChR was measured; i=inactive (< 2%); details: Mus musculus
[7] = target: T1, Muscarinic acetylcholine receptor (Rattus norvegicus); test: compound was evaluated for displacement of [3H]oxotremorine-M binding ([3H]OXO-M) at muscarinic acetylcholine receptor in rat forebrain membranes; i = inactive (< 1%); type: cell membranes; details: Membrane
In short: (§1)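 Forebrain membranes from Sprague-Dawley rats, prepared in 50 mM sodium phosphate pH 7.4. Incubated with 2.7 nM [³H]Oxo-M and test compound at a single concentration of 1 μM in 50 mM NaPO₄, 2 mM MgCl₂, pH 7.4, 20 min at 37 °C. Filters presoaked in polyethylenimine; nonspecific binding with 1 μM atropine. Percent displacement, mean of two to five trials.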

A9 [8] = test: The increase in phosphoinositide (PI) metabolism in A9L-m1 cells was measured at 100 uM; i = inactive; type: functional, cell-based; details: Mus musculus
In short: (§2)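 A9L fibroblasts transfected with m1 or m3 receptor, grown in DMEM with 10% newborn calf serum. Labeled overnight with [³H]myo-inositol, preincubated 5 min at 37 °C in 10 mM LiCl in DMEM-Hepes, then exposed to compound at 100 μM final for 30 min. Inositol phosphates extracted by ion exchange. Result expressed as percent of Oxo-M response; duplicate determinations.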

[9] = target: T1, Muscarinic acetylcholine receptor (Rattus norvegicus); test: Compound was evaluated for displacement of [3H]oxotremorine-M binding ([3H]OXO-M) at muscarinic acetylcholine receptor in rat forebrain membranes; type: cell membranes; details: Membrane; in short: as §1
[10] = target: T1, Muscarinic acetylcholine receptor (Rattus norvegicus); test: Compound was evaluated for displacement of [3H]N-methylscopolamine ([3H]NMS) binding at muscarinic acetylcholine receptor in rat cerebral cortical membranes; type: cell membranes; details: Membrane
In short: (§3)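 Rat cerebral cortical membranes, 200-300 μg per tube, incubated with 0.5 nM [³H]NMS and test compound at a single concentration of 100 μM in phosphate-buffered saline, 60 min at 37 °C. Glass fiber filtration and scintillation counting. Nonspecific binding taken with 1 μM atropine and subtracted. Triplicates; result given as percent displacement of specific binding.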

[11] = target: T1, Muscarinic acetylcholine receptor (Rattus norvegicus); test: compound was evaluated for displacement of [3H]N-methylscopolamine ([3H]NMS) binding at muscarinic acetylcholine receptor in rat cerebral cortical membranes; i = inactive (< 1%); type: cell membranes; details: Membrane; in short: as §3
[12] = target: T2, cyclic AMP phosphoprotein (Rattus norvegicus) (UniProt Q712U5); test: The percent inhibition of cyclic AMP(cAMP) formation in NG108-15 cells expressed in m40AChR was measured; type: functional, cell-based; details: concentration not given here
T2 sequence (whole entry): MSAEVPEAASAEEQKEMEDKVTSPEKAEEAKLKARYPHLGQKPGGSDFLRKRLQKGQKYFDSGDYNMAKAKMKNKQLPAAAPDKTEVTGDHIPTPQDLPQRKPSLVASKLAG
In short: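 NG108-15 cells expressing m4 receptors; compound at 100 μM. Cyclic AMP inhibition expressed as percent of Oxo-M (100%), average of two or three trials.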

A9 [13] = test: The increase in phosphoinositide (PI) metabolism in A9L-m3 cells was measured at 100 uM; i = inactive; type: functional, cell-based; details: Mus musculus; in short: as §2

SMILES | PI turnover [1] | Displacement [2] | Displacement [3] | PI turnover (A9 [4]) | inhibition [5] | inhibition [6] | other results
C[N+](C)(C)CCOC(N)=O | 86.1 |  |  |  |  |  | 
CC(=O)N(C)CC#CCN1CCCC1 | 41.6 | 89.4% | 94.7% | 52.5 | 100% |  | 
CC(=O)N(C)CC#CCN1CCC(OS(C)(=O)=O)C1.O=C(O)C(=O)O (centres undefined) | 17.2 | 20.2% | 25.2% | 10.4 | 38.5% |  | 
CC(=O)N(C)CC#CCN1CCCCC1CO.O=C(O)C(=O)O (centres undefined) | 12.5 | 31.2% | 20.4% | 7.3 |  | inactive | 
CC(=O)N(C)CC#CCN1CCC(OS(=O)(=O)c2ccc(C)cc2)C1.O=C(O)C(=O)O (centres undefined) | 23.1 | 51.6% | 64.8% | 23.1 | 83.6% |  | 
CC(=O)N(C)CC#CCN1CCN(C(C)=O)CC1.O=C(O)C(=O)O | 3.1 | 59.2% |  | 1 |  | inactive | Displacement [7]: inactive
COC[C@@H]1CCCN1CC#CCN(C)C(C)=O.O=C(O)C(=O)O | 5.5 | 52% |  | 6.2 | 15.4% |  | 
CC(=O)N(C)CC#CCN1CCCCC1 | 5.6 | 83.4% | 68.9% |  |  | inactive | PI turnover (A9 [8]): inactive
CC(=O)N(C)CC#CCN1CCC1.O=C(O)C(=O)O | 59.8 | 38% | 94% | 61.3 | 95.7% |  | 
CC(=O)N(C)CC#CCN1CCC[C@@H]1CF.O=C(O)C(=O)O | 10.4 | 67.2% | 61.5% | 7.2 | 38.6% |  | 
CC(=O)N(C)CC#CCN1CCC(CO)CC1.O=C(O)C(=O)O | 16 | 10.2% | 14.7% | 8.8 | 4.8% |  | 
CC(=O)N(C)CC#CCN1CCNCC1.O=C(O)C(=O)O | 12 | 51.2% | 33.8% | 18.2 | 16.8% |  | 
CC(=O)N(C)CC#CCN1CCC[C@@H]1CO.O=C(O)C(=O)O | 4.8 | 56.2% | 39.7% | 2.6 |  | inactive | 
CCOC(=O)C1CCCCN1CC#CCN(C)C(C)=O.O=C(O)C(=O)O (centres undefined) | 15.2 | 5.8% | 24.9% | 12.8 | 44.1% |  | 
CC(=O)N(C)CC#CCN1CCC(F)CC1 |  | 18.8% |  |  |  |  | 
CC(=O)OC[C@H]1CCCN1CC#CCN(C)C(C)=O | 2.6 |  |  |  |  | inactive | Displacement [9]: 42.1%; PI turnover (A9 [8]): inactive; Displacement [10]: 61.6%
CC(=O)N(C)CC#CCN1CCC(C(=O)O)CC1 | 5.2 |  | 26.8% |  | 17.5% |  | Displacement [11]: inactive; PI turnover (A9 [8]): inactive
CC(=O)N(C)CC#CCN1CCCC(O)C1 (centres undefined) | 4.9 | 21.7% | 9.1% |  | 3.4% |  | PI turnover (A9 [8]): inactive
CCOC(=O)C1CCN(CC#CCN(C)C(C)=O)CC1.O=C(O)C(=O)O | 8.8 | 47.5% | 32.1% | 3.3 |  | inactive | 
O=C1CCCN1CC#CCN1CCCC1 | 35.6 |  |  |  |  |  | 
CC(=O)N(C)CC#CCN1CCC(O)C1.O=C(O)C(=O)O (centres undefined) | 7.4 | 21.5% | 39.9% | 17.1 | 22.5% |  | 
CC(=O)N(C)CC#CCN1CCC(O)CC1 | 2.6 | 3.8% | 9.2% |  |  |  | PI turnover (A9 [8]): inactive
CC(=O)N(C)CC#CCN1CCC[C@H]1CO.O=C(O)C(=O)O | 4.7 | 33.1% | 25% | 5.1 |  | inactive | 
CC(=O)N(C)CC#CCN1CCCC(CO)C1 (centres undefined) | 2.8 | 45% | 22.4% |  |  |  | PI turnover (A9 [8]): inactive
CCOC(=O)C1CCCN(CC#CCN(C)C(C)=O)C1.O=C(O)C(=O)O (centres undefined) | 12.9 | 39.8% | 31.2% | 6.6 | 23.6% |  | 
CC(=O)N(C)CC#CCN1CCC(F)C1.O=C(O)C(=O)O (centres undefined) | 7.9 | 29% | 38.1% | 11.3 | 8.9% |  | 
CC(=O)N(C)CC#CCN1CCC[C@H]1CF.O=C(O)C(=O)O | 10.6 | 53.8% | 50.5% | 11.1 |  |  | inhibition [12]: 62.4%
CC(=O)N(C)CC#CCN1CCC(CCO)CC1.O=C(O)C(=O)O |  | 16.3% | 11% | 3.3 |  | inactive | 
CC(=O)N(C)CC#CCN1CCC(OC(=O)c2ccccc2)C1.O=C(O)C(=O)O (centres undefined) | 4 | 57.4% | 39.1% | 1.4 |  | inactive | 
CC(=O)N(C)CC#CCN1CCN(CCO)CC1 |  | 9.3% | 22.3% |  |  | inactive | PI turnover (A9 [8]): inactive; PI turnover (A9 [13]): inactive
